Laboratory results reported in PubChem BioAssay AID588559 (The Scripps Research Institute Molecular Screening Center, 2011).
Activity calls are given as the source filed them.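 How the source made its calls: active means PAD4 enzyme activity blocked 50% or more; inactive means under 50% inhibition.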

The compounds below were run against Protein-arginine deiminase type-4 (Homo sapiens) (UniProt Q9UM07) (assay: recombinant human PAD4 activity inhibition – biochemical, BAEE substrate, colorimetric citrulline readout, late-stage follow-up (AID 588559)). Details: colorimetric citrulline detection, at 100 µM, active compounds read high.
Procedure, shortened: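 system = recombinant PAD4 | quantity = 0.2 µM PAD4 enzyme | timing = 15 min enzyme–compound preincubation, then 15 min BAEE reaction, 37 °C | signal = colorimetric citrulline absorbance at 540 nm | measure = % inhibition versus DMSO | control set = DMSO-treated PAD4 as uninhibited reference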

Protein-arginine deiminase type-4 (Homo sapiens), sequence (Q9UM07 whole entry, looked up): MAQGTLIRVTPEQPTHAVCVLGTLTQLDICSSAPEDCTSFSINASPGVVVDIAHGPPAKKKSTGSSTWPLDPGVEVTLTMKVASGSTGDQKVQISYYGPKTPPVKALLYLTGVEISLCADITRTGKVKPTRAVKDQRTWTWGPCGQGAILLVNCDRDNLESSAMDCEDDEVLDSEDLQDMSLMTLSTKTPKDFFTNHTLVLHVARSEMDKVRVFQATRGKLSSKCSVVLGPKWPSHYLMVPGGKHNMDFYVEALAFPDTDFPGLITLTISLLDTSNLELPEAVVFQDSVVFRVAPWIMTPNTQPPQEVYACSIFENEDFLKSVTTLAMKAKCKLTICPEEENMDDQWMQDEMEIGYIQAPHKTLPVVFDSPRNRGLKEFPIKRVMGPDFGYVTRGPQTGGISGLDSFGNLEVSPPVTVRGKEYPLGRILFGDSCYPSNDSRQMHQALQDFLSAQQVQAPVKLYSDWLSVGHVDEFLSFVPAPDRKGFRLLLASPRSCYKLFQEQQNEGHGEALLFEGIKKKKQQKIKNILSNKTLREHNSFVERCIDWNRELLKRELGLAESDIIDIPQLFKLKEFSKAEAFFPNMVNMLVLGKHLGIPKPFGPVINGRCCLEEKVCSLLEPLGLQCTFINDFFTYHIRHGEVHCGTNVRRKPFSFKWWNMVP

| SMILES | inhibition |
| --- | --- |
| O=C1C(Br)=CC(=O)c2ncccc21 | 97% |
| NC1=C(N)C(=O)c2ccccc2C1=O | 97% |
| COC(=O)c1nc(C(C)=O)c2[nH]c3ccccc3c2c1C | 0% (inactive) |
| NC1=CC(=O)c2ccc(-c3cccc(C(=O)O)n3)nc2C1=O | 98% |
| COC1=CC(=O)c2nc(C#N)ccc2C1=O | 98% |
| NC1=CC(=O)c2cccnc2C1=O | 98% |
| COc1ccc2ncccc2c1[N+](=O)[O-] | -12% (inactive) |
| O=C(O)c1cccc(-c2ccc3ccc(Br)c(OCc4ccccc4)c3n2)n1 | -8% (inactive) |
| COC(=O)c1cccc(-c2ccc3c(n2)C(=O)C(Br)=CC3=O)n1 | 90% |
| O=C1C(O)=C(O)C(=O)c2ncccc21 | 98% |
| COC1=C(N)C(=O)c2ncccc2C1=O | 99% |
| COC(=O)c1nnc(C(=O)OC)c(-c2ccc3ccccc3n2)n1 | -21% (inactive) |
| COC(=O)c1cccc(-c2ccc3c(n2)C(=O)C(N)=CC3=O)n1 | 91% |
| NC1=CC(=O)c2ccc(-c3ccccn3)nc2C1=O | 88% |
| COC(=O)c1nc(C(=O)OC)c(N)c(-c2ccccc2Br)c1C | 9% (inactive) |
| COc1ccc2nc(C#N)ccc2c1[N+](=O)[O-] | -13% (inactive) |
| COC(=O)c1nc(-c2ccc3c(n2)C(=O)C(Br)=CC3=O)c2[nH]c3ccccc3c2c1C | 0% (inactive) |
| COC(=O)c1nnc(C(=O)OC)c(-c2ccc3c([N+](=O)[O-])c(OC)ccc3n2)n1 | -12% (inactive) |
| CCOC(=O)c1nc(C(=O)OCC)c(C(=O)OCC)c(-c2ccc(OC)c(OC)c2OCc2ccccc2)c1C | 2% (inactive) |
| COC1=C(Br)C(=O)c2ncccc2C1=O | 90% |
| COC(=O)c1nc(C(=O)OC)c(NC(C)=O)c(-c2ccccc2Br)c1C | 67% |
| COc1ccc2nc(C#N)ccc2c1 | -10% (inactive) |
| COC(=O)c1nnc(C(=O)OC)c(-c2ccc3cc(OC)ccc3n2)n1 | -2% (inactive) |
| NC1=CC(=O)c2ccc(-c3cc(C(=O)O)ccc3N)nc2C1=O | 97% |
| COC1=C(I)C(=O)c2nc(C#N)ccc2C1=O | 98% |
| COC(=O)c1cc(-c2ccccc2)c(C(=O)OC)c(-c2ccc3ccccc3n2)n1 | -11% (inactive) |
| O=C1C=C(Br)C(=O)c2ncccc21 | 100% |
| COC1=C(Br)C(=O)c2nc(-c3ccccn3)ccc2C1=O | 98% |
| COC(=O)c1cccc(-c2ccc3ccc(Br)c(O)c3n2)n1 | 27% (inactive) |
